Hits are enriched below; roughly 1.8% of the tested compounds scored in any of these assays.
CHRM5 antagonist: human M5 muscarinic receptor antagonists, primary screen, CHO cells, Fluo-8 calcium fluorescence; AID 624040, 2012; CHO-hM5 cells, ACh EC80; inhibition, % at 3 µM; 0.59% of 360,000 active; Muscarinic acetylcholine receptor M5 (Homo sapiens), P08912;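 active means inhibition above a per-plate cutoff, the mean of that plate's test compounds plus 3 SD, cut at about 27% in these data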;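 further: 0% = acetylcholine EC80 with DMSO and 100% = DMSO without agonist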
Target sequence (P08912 whole entry, looked up): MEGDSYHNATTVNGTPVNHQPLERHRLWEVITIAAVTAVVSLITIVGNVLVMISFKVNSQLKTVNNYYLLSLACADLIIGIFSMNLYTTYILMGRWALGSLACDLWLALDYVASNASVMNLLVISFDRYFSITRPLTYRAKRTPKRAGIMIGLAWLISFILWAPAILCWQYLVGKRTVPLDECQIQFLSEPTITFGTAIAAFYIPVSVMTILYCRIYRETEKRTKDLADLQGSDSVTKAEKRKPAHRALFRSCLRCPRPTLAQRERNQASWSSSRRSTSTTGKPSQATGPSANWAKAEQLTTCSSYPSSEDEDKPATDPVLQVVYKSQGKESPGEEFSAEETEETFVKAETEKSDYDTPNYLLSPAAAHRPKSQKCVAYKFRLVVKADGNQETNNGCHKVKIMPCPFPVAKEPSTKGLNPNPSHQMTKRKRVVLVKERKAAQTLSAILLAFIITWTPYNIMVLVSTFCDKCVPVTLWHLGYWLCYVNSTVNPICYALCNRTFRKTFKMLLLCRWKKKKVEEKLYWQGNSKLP
CHRM4 antagonist: human M4 muscarinic receptor antagonists, primary screen, CHO cells, Fluo-8 calcium fluorescence; Muscarinic acetylcholine receptor M4 (Homo sapiens), P08173; CHO-hM4 cells, ACh EC80; 0.73% of 360,000 active; AID 624125, 2012; inhibition, % at 3 µM;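 active means inhibition above its plate's cutoff, the mean inhibition of sample wells plus 3 SD, cut at about 27% in these data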;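 further: 0% = acetylcholine EC80 with DMSO and 100% = DMSO without agonist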
M4 PAM: human M4 muscarinic receptor positive allosteric modulators, primary screen, CHO-K1 cells, Fluo-8 calcium fluorescence; Muscarinic acetylcholine receptor M4 (Homo sapiens), P08173; CHO-K1 hM4/Gqi5, ACh EC20; 0% = ACh EC20, 100% = maximal ACh; activation, % at 3 µM; 0.4% of 360,000 active;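 active means activation above its plate's cutoff, the mean activation of sample wells plus 3 SD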
M5 PAM: human M5 muscarinic receptor positive allosteric modulators, primary screen, CHO-K1 cells, Fluo-8 calcium fluorescence; Muscarinic acetylcholine receptor M5 (Homo sapiens), P08912; CHO-K1 hM5, ACh EC20 PAM; 0% = ACh EC20, 100% = ACh EC100; activation, % at 3 µM; 0.3% of 360,000 active; AID 624038, 2012;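 active means activation above the run cutoff, the mean activation of all test compounds plus 3 SD, cut at about 18% in these data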
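Assay system: CHO-K1 hM5 cells / Incubation: Fluo-8 loading 80 min at 37 °C plus 30 min room temperature / Technique: Fluo-8 calcium dye fluorescence, kinetic read / Repeats: single replicate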
M4 ag: human M4 muscarinic receptor agonists, primary screen, CHO-K1 cells, Fluo-8 calcium fluorescence; Muscarinic acetylcholine receptor M4 (Homo sapiens), P08173; CHO-K1 hM4/Gqi5; vehicle 0%, full acetylcholine response 100%; activation, % at 3 µM; 0.14% of 360,000 active;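 active means activation above the run mean over all test wells plus 3 SD, cut at about 32% in these data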;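 further: peak over basal fluorescence ratio per well then scaled between controls; 0% = DMSO wells and 100% = acetylcholine at EC100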
M5 ag: human M5 muscarinic receptor agonists, primary screen, CHO-K1 cells, Fluo-8 calcium fluorescence. Muscarinic acetylcholine receptor M5 (Homo sapiens), P08912. activation, % at 3 µM. AID 624037, 2012. 0.19% of 360,000 active. CHO-K1 hM5 cells; 0% DMSO wells, 100% maximal acetylcholine response;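 active means activation above the run's mean over test compounds plus 3 SD, cut at about 23% in these data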;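 further: signal is peak over basal fluorescence ratio across the kinetic read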
Numbers without * were called inactive.

SMILES	CHRM5 antagonist	CHRM4 antagonist	M4 PAM	M5 PAM	M4 ag	M5 ag
c1ccc(C2[C@H]3CN(CC4CCCCC4)[C@H](c4ccccc4)C34CC2(c2cccnc2)C4)cc1 (some centres undefined)	16.0	31.4*	-12.9	-32.5	2.5	-12.6
N#Cc1ccc(C(=O)N2CCCC(c3cc(C(=O)NCc4cccnc4)no3)C2)cc1 (centres undefined)	-11.0	-26.7	3.0	1.9	3.0	-1.0
CN1CCN(CCC=C2c3ccccc3Sc3ccc(S(=O)(=O)N(C)C)cc32)CC1	7.3	10.0	-13.2	-9.1	8.2	1.7
C/C(=N\NC(=O)c1cc2c(s1)CCC(C)C2)c1ccc[nH]1 (centres undefined)	2.0	0.9	2.0	5.6	41.3*	1.9
COc1ccc(CC2=CC(=O)c3ccccc3C2=O)cc1	11.2	33.1*	-5.3	1.8	8.8	6.9
COc1ccc(C(c2nnnn2C(C)(C)C)N2CCN(C/C=C/c3ccccc3)CC2)cc1 (centres undefined)	15.7	4.2	-9.4	-22.1	0.8	-7.8
COCCNCCOc1ccccc1-c1ccccc1	-10.9	-1.1	2.2	18.9*	1.5	-10.7
CCCCOc1cccc(C(=O)Nc2ccc(N3CCN(CC)CC3)cc2)c1	38.8*	11.1	-17.4	-29.9	2.8	-12.4
Clc1ccc2c(c1)-c1[nH]ncc1CS2	1.3	-3.0	3.2	-0.6	0.0	-0.7
CCOCCc1nn2c(=O)cc(CSCC(=O)Nc3cc(C)cc(C)c3)nc2s1	10.1	-2.1	-4.3	-7.0	0.2	-3.0
COc1ccccc1CCNC(=O)C(=O)c1cn(CC(=O)N2CCCC2)c2ccccc12	-7.5	-23.1	0.2	0.8	8.3	-1.6
COC(=O)c1ccc(N2CCOCC2)c(NC(=O)Nc2cccc(OC)c2)c1	3.4	-0.3	-5.4	-7.3	2.6	1.0
O=C(OCCN1C(=O)c2cccc3c(N4CCOCC4)ccc(c23)C1=O)c1ccccc1Cl	44.7*	40.1*	-15.4	-19.8	24.6	17.4
O=C(COC(=O)c1ccccc1O)NC12CC3CC(CC(C3)C1)C2	1.7	12.8	-5.0	-10.9	2.3	2.1
O=C(NNC(=O)c1cc([N+](=O)[O-])ccc1Cl)c1cccs1	-0.4	0.2	6.2	4.3	1.3	-2.3
Cc1ccc(N2C(=O)N(CC(=O)Nc3ccccc3C)C(=O)C2C)cc1 (centres undefined)	-39.9	-15.7	8.2	19.4*	2.5	1.7
CCN(CC)CCCN(C(=O)c1ccc(OC)cc1)c1nc(-c2ccc(OC)cc2)cs1	5.9	28.9*	48.9*	-1.4	10.4	-18.5
COC(=O)c1ccc(N2CCOCC2)c(NC(=O)c2ccco2)c1	2.5	28.5*	-7.7	7.4	-0.1	-4.0
COc1ccc(N2CCN(C(=O)CCC(=O)N3CC(C)Oc4ccc(C)cc43)CC2)cc1 (centres undefined)	1.2	2.8	-9.0	-3.3	2.7	0.2
COCC1CCCN(C(=O)c2ccc3oc(Cc4ccc(Cl)cc4)nc3c2)C1 (centres undefined)	2.1	-6.6	-1.0	-2.3	6.8	-1.5
COc1ccccc1Nc1nc2ccccc2n1C	1.6	43.9*	-7.5	4.7	-1.0	-0.1
O=C(NCc1ccc2c(c1)OCO2)c1cc2ccccc2o1	1.1	6.4	4.8	30.1*	0.1	-6.1
O=C(O)CSC1c2ccccc2C(=O)N1c1ccccc1 (centres undefined)	-4.2	-13.6	0.4	37.5*	0.1	-7.0
O=S(=O)(c1ccc(N2CCCCCC2)nc1)N1CCCC1	-4.5	28.6*	-17.5	-15.7	-0.1	-11.2
Nc1c(C(=O)NCc2ccccc2)nnn1Cc1ccccc1	8.9	-11.3	3.8	-1.4	5.9	8.2
SMILES	CHRM5 antagonist	CHRM4 antagonist	M4 PAM	M5 PAM	M4 ag	M5 ag
CCN(Cc1ccccc1)Cc1ccc(OCc2ccccc2)cc1	13.7	26.7*	-13.2	-15.8	-2.3	-15.8
Cc1cc(C(=O)COc2cccnc2[N+](=O)[O-])c(C)n1Cc1cccs1	17.9	11.1	-12.0	-14.6	14.9	4.6
CN(C)c1ccc(/C=C(\C#N)C(=O)c2ccccc2)cc1	39.8*	36.7*	-23.1	-20.9	70.1*	63.2*
CN(C(=O)c1cc2c(=O)n3ccccc3nc2n1C)C1CCCCC1	0.9	-6.4	4.8	-2.6	3.5	-4.3
NC(=O)c1ccccc1NC(=O)C1CCCO1 (centres undefined)	0.0	-21.1	5.1	2.2	0.7	3.3
CCN(CC)S(=O)(=O)c1ccc(S(=O)(=O)N2CCN(C(=O)c3ccco3)CC2)cc1	13.5	29.4*	23.1	4.3	1.2	-0.4
CCCCNc1c(-c2cccc(-c3ccc(OC)cc3)c2)nc2ccc(C)cn12	34.3*	51.7*	-13.8	-39.1	22.4	-4.6
COC(=O)Cc1[nH]c(=S)[nH]c1C(=O)OC	5.0	-4.0	33.3*	6.5	1.6	-0.5
CCOC(=O)c1ccc(N=c2sc(C(=O)OC)cc(=O)n2Cc2ccco2)cc1	1.9	-5.0	-4.7	-5.8	1.6	-0.5
CC1(C)O[C@@H]2C[C@H]3[C@@H]4CCC5=CC(=O)C=C[C@]5(C)[C@@]4(F)[C@@H](O)C[C@]3(C)[C@]2(C(=O)CO)O1	5.5	46.0*	-15.1	-12.5	2.2	0.6
O=C(NCc1cccc(Cl)c1)c1cc(COc2ccc3ncccc3c2)on1	22.2	10.6	-8.3	-23.2	17.1	4.4
CCSc1nnc(NC(=O)CSc2nncc(=O)n2N)s1	14.6	-3.8	4.1	5.6	0.4	5.6
COc1ccccc1N=C1NC(=O)/C(=C/c2ccc(N(C)C)cc2)S1	36.0*	13.9	-14.5	-14.9	22.0	51.4*
CCCN(C(=O)CSc1nc2ccccc2n1CC)C1CCS(=O)(=O)C1 (centres undefined)	9.7	6.0	-6.0	-4.1	1.4	-3.3
O=C(NCCCN1CCC(Cc2ccccc2)CC1)c1ccc(CS(=O)c2ccccc2Cl)o1 (centres undefined)	22.6	28.4*	-13.7	-18.8	6.7	-2.4
Cc1c(Cl)ccc(S(=O)(=O)NCCCn2ccnc2)c1Cl	8.0	-0.3	-0.9	-10.8	3.1	-0.4
O=C1O[C@H]([C@@H](O)CO)C(O)=C1O	-5.3	-10.6	-0.8	-20.4	8.8	69.7*
Nc1nonc1C(=O)NCCNCc1ccccc1OCc1ccccc1F	1.6	5.1	-9.8	-1.5	10.8	2.5
